According to ChEMBL document CHEMBL1124538, “Mono and bis(bioreductive) alkylating agents: synthesis and antitumor activities in a B16 melanoma model” (J Med Chem, 1989):
Several values for one entry are separate records, joined by “and”; a condition that tells them apart may be missing. Identical values can stand only once.

Experiments:
B16 [1] = test: (§1) Percent B16 melanoma growth inhibition at dose 10 mg/kg in mice; type: functional, Mus musculus; conditions: for inhibition in vivo at 10 mg/kg: Mus musculus, B16, dose 10 mg/kg; for Inhibition: dose 10 mg/kg
In short: (§2)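 B16 brei (1:10 w/v in HBSS, 0.5 mL) was implanted sc into female BDF1 mice. Mice got ip doses for 9 consecutive days after the tumor became palpable, in saline, 0.3% Klucel or 0.33% Klucel/NaHCO3. Serial tumor diameters were measured. Inhibition = 100 − [(change in average tumor diameter, treated/control) × 100]; active if ≥25%.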

Mus musculus [2] = test: (§3) Antitumor efficacy against subcutaneously implanted B16 melanoma tumor in BDF1 hybrid mice, administered intraperitoneally with 10 mg/kg of compound; type: functional
In short: (§4)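 Female BDF1 mice received 0.5 mL B16 tumor brei sc into the shaved dorsoscapular area; the brei was a 1:10 w/v dilution in HBSS from tumor passaged sc in C57BL/6 mice. Dosing was ip for 9 consecutive days once the tumor was palpable, in saline, 0.3% Klucel or 0.33% Klucel/NaHCO3. Mice were observed daily for up to 120 days. %T/C is median survival treated/control (NCI Instruction 14); active if ≥140.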

Mus musculus [3] = test: Antitumor efficacy against subcutaneously implanted B16 melanoma tumor in BDF1 hybrid mice, administered intraperitoneally with 20 mg/kg of compound; type: functional; in short: as §4
B16 [4] = test: Percent B16 melanoma growth inhibition at dose 20 mg/kg in mice; type: functional, Mus musculus; conditions: for inhibition in vivo at 20 mg/kg: Mus musculus, B16, dose 20 mg/kg; in short: as §2
B16 [5] = test: as §3; type: functional, Mus musculus; in short: as §4
B16 [6] = test: Percent B16 melanoma growth inhibition at dose 4 mg/kg in mice; type: functional; conditions: Mus musculus; in short: as §2
Mus musculus [7] = test: Compound was tested for increase in life span of P388 leukemia bearing mice at dose of 10 mg/Kg; Did nto increase significantly; type: functional, organism-based
Mus musculus [8] = test: Compound was tested for increase in life span of P388 leukemia bearing mice at dose of 5 mg/Kg; Did nto increase significantly; type: functional, organism-based
Mus musculus [9] = test: Antitumor efficacy against subcutaneously implanted B16 melanoma tumor in BDF1 hybrid mice, administered intraperitoneally with 4 mg/kg of compound; type: functional; in short: as §4
Mus musculus [10] = test: Compound was tested for increase in life span of P388 leukemia bearing mice at dose of 40 mg/Kg; Showed Toxicity, and weight loss; type: organism-based; conditions: in vivo
Mus musculus [11] = test: Compound was tested for increase in life span of P388 leukemia bearing mice at dose of 20 mg/Kg; Showed Toxicity, and weight loss; type: organism-based; conditions: in vivo
Mus musculus [12] = test: as §1; type: functional; conditions: B16, dose 10 mg/kg; in short: as §2

SMILES	inhibition in vivo at 10 mg/kg (B16 [1]) [%]	T/C (Mus musculus [2]) [%]	inhibition in vivo at 20 mg/kg (B16 [4]) [%]	also measured
O=C1C=C(CO)C(=O)C(CO)=C1	19	90	36	T/C (Mus musculus [3]): 171%
O=C(O)CCC(=O)OCC1=CC(=O)C(COC(=O)CCC(=O)O)=CC1=O	38	–	–	Inhibition (B16 [1]): 19%; T/C (Mus musculus [2]; 10 mg/kg): 115% and 111%
O=C1C=CC(=O)C(COC(=O)CCC(=O)O)=C1	27	164	19	Inhibition (B16 [1]): 32%; T/C (B16 [5]): 130%; T/C (Mus musculus [3]): 115%
CC(=O)OCC1=CC(=O)C=CC1=O	–	–	63	T/C (Mus musculus [3]): 142%; inhibition in vivo at 4 mg/kg (B16 [6]): 31%; Increase in life-span (Mus musculus [7]): Did nto increase significantly; Increase in life-span (Mus musculus [8]): Did nto increase significantly; T/C (Mus musculus [9]): 144%; Increase in life-span (Mus musculus [10]): Did nto increase significantly; Increase in life-span (Mus musculus [11]): Did nto increase significantly
O=C1C=C(CBr)C(=O)C(CBr)=C1	24	105	–	–
CC(=O)OCC1=CC(=O)C(CCC2=CC(=O)C(COC(C)=O)=CC2=O)=CC1=O	16	129	–	–
COC1=CC(=O)C(COC(C)=O)=CC1=O	0	110	–	–
O=C1C=C(CCl)C(=O)C=C1CCl	–	104	–	inhibition in vivo at 10 mg/kg (Mus musculus [12]): 4%
O=C(O)CCC(=O)OCC1=CC(=O)C(CCC2=CC(=O)C(COC(=O)CCC(=O)O)=CC2=O)=CC1=O	–	–	–	T/C (Mus musculus [2]; 10 mg/kg): 123% and 106%
O=C1C=C(COC(=O)CCC(=O)O)C(=O)C(COC(=O)CCC(=O)O)=C1	–	–	23	T/C (Mus musculus [3]; 20 mg/kg): 110% and 130%; Inhibition (B16 [4]; dose 20 mg/kg): 29%
O=C1C=C(CBr)C(=O)C=C1CBr	20	–	–	Inhibition (B16 [1]): 30%; T/C (Mus musculus [2]; 10 mg/kg): 140% and 118%
O=C1C=C(CCC2=CC(=O)C(CBr)=CC2=O)C(=O)C=C1CBr	16	102	–	–
CC(=O)OCC1=CC(=O)C=C(COC(C)=O)C1=O	13	100	–	–
